Values joined by “and” are separate entries in the source; they are usually repeats but may differ in a detail not shown here. Equal entries are not always repeated.
Experiments:
Format in all cases: toxicity, cell-based
[1] = system: Fibroblast; experiment: Multiplex assay against human fibroblast; conditions: 24 h, 10 µM, compound concentration 10 uM
Outline: (§1)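 Per cents of healthy-nucleus cells form the tubulin, mitochondrial-mass and membrane-permeability phenotype values. Live cells were stained at seeding with Hoechst33342, BioTracker Green Microtubule Cytoskeleton Dye, MitoTracker Red and Annexin V Alexa Fluor 680. After compound addition they were imaged on a CQ1 microscope at 37°C and 5% CO2, and CellPathfinder machine-learning gating split them into Hoechst high-intensity objects or normal cells, normal cells into healthy, pyknosed or fragmented nuclei, and pyknosed cells into mitotic or apoptotic.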

[2] = system: HEK-293T; experiment: Multiplex assay against HEK293T; conditions: human, 10 µM, compound concentration 10 uM; outline: as §1;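 for Population Tubulin-Different-Phenotype (%): share of the cells with healthy nuclei that show this phenotype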
[3] = system: U2OS; experiment: Incucyte cell viability with U2OS; conditions: human, 10 µM, compound concentration 10 uM; note: filed as whole numbers so only -1 and 0 and 1 occur
[4] = system: HEK-293T; experiment: Incucyte cell viability with HEK293T; conditions: human, 10 µM, compound concentration 10 uM; note: filed as whole numbers so only -1 and 0 and 1 occur
[5] = 0 h, replicate number 1, timepoint 0 hours
[6] = 6 h, replicate number 2, timepoint 6 hours
[7] = 18 h, replicate number 1, timepoint 18 hours
[8] = 18 h, replicate number 2, timepoint 18 hours
[9] = 24 h, replicate number 1, timepoint 24 hours

## Cc1sc2c(c1C)C(c1ccc(Cl)cc1)=N[C@@H](CC(=O)OC(C)(C)C)c1nnc(C)n1-2
[1]; replicate 1
  Population Mitotic Cells (%): 26%
  Population Normal (%): 87% and 83%
  Population Pyknosed Nuclei (%): 16% and 11%
  Population Tubulin-Different-Phenotype (%): 2% and 1%
  Total Cell Count: 183 and 320
[1]; replicate 2
  Population Apoptotic (%): 71% and 66%
  Population Fragmented Nuclei (%): 56% and 42%
  Population Healthy Nuclei (%): 31% and 49%
  Population Hoechst High Intensity Objects (%): 28% and 21%
  Population Mitochondria Different-Phenotype (%): 11% and 14%
  Population Mitotic Cells (%): 28% and 33%
  Population Normal (%): 71% and 78%
  Population Pyknosed Nuclei (%): 12% and 8%
  Population Tubulin-Different-Phenotype (%): 11%
  Total Cell Count: 81 and 91
[2]; 12 h, replicate 1
  Population Apoptotic (%): 16% and 17%
  Population Fragmented Nuclei (%): 19% and 13%
  Population Healthy Nuclei (%): 65% and 71%
  Population Hoechst High Intensity Objects (%): 14% and 8%
  Population Membrane Permeable-Phenotype (%): 3%
  Population Mitochondria Different-Phenotype (%): 6% and 5%
  Population Mitotic Cells (%): 83% and 82%
  Population Normal (%): 85% and 91%
  Population Pyknosed Nuclei (%): 15%
  Population Tubulin-Different-Phenotype (%): 2%
  Total Cell Count: 561 and 772
[2]; 12 h, replicate 2
  Population Apoptotic (%): 6% and 3%
  Population Fragmented Nuclei (%): 14% and 12%
  Population Healthy Nuclei (%): 79%
  Population Hoechst High Intensity Objects (%): 3% and 4%
  Population Membrane Permeable-Phenotype (%): 0%
  Population Mitochondria Different-Phenotype (%): 10% and 11%
  Population Mitotic Cells (%): 93% and 96%
  Population Normal (%): 96% and 95%
  Population Pyknosed Nuclei (%): 5% and 7%
  Population Tubulin-Different-Phenotype (%): 0%
  Total Cell Count: 1959 and 1675
[2]; 24 h, replicate 1
  Population Apoptotic (%): 16% and 12%
  Population Fragmented Nuclei (%): 17% and 9%
  Population Healthy Nuclei (%): 70% and 80%
  Population Hoechst High Intensity Objects (%): 11% and 10%
  Population Membrane Permeable-Phenotype (%): 1%
  Population Mitochondria Different-Phenotype (%): 7% and 3%
  Population Mitotic Cells (%): 84% and 87%
  Population Normal (%): 88% and 89%
  Population Pyknosed Nuclei (%): 11% and 10%
  Population Tubulin-Different-Phenotype (%): 2% and 1%
  Total Cell Count: 472 and 770
[2]; 24 h, replicate 2
  Population Apoptotic (%): 5%
  Population Fragmented Nuclei (%): 19% and 20%
  Population Healthy Nuclei (%): 76% and 75%
  Population Hoechst High Intensity Objects (%): 5%
  Population Membrane Permeable-Phenotype (%): 0%
  Population Mitochondria Different-Phenotype (%): 5%
  Population Mitotic Cells (%): 94%
  Population Normal (%): 94%
  Population Pyknosed Nuclei (%): 4% and 3%
  Population Tubulin-Different-Phenotype (%): 0%
  Total Cell Count: 1813 and 2044
[3]; [5]
  Growth Rate: 0
[3]; 6 h, replicate number 1, timepoint 6 hours
  Growth Rate: 0
[3]; [6]
  Growth Rate: 1
[3]; 12 h, replicate number 1, timepoint 12 hours
  Growth Rate: 1
[3]; [7]
  Growth Rate: 0
[3]; [8]
  Growth Rate: 1
[3]; [9]
  Growth Rate: 0
[3]; 24 h, replicate number 2, timepoint 24 hours
  Growth Rate: 1
[4]; [5]
  Growth Rate: 0
[4]; 0 h, replicate number 2, timepoint 0 hours
  Growth Rate: 1
[4]; [6]
  Growth Rate: 0
[4]; 12 h, replicate number 2, timepoint 12 hours
  Growth Rate: 0
[4]; [7]
  Growth Rate: 1
[4]; [8]
  Growth Rate: 0
[4]; [9]
  Growth Rate: 0

— ChEMBL document CHEMBL4689842, “EUbOPEN Chemogenomics Library wave 1” (2021)
